Assay results from ChEMBL document CHEMBL1157241, “Search for Hsp90 inhibitors with potential anticancer activity: isolation and SAR studies of radicicol and monocillin I from two plant-associated fungi of the Sonoran desert” (J Nat Prod, 2006).
Calls of active or inactive are those of the source. No cut-off for these calls is given here.

What was measured:
[1] = Cytotoxicity against in mouse 3T3-Y9/B12 cells at 10 uM; assay type: cell-based
How it was run: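 Mouse 3T3-Y9/B12 heat-shock reporter cells were plated at 20 000 cells/well and left to attach overnight. Compound was added at 10.0 µM in triplicate wells and incubated overnight. Treated wells were then examined by microscope for toxicity, recording whether any living cells remained.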

Oryctolagus cuniculus = species on record: Oryctolagus cuniculus; assay: Inhibition of Hsp90 in rabbit reticulocyte lysate assessed as inhibition of heat-denatured firefly luciferase renaturation at 10 uM relative to geldanamycin
How it was run: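 Rabbit reticulocyte lysate with an ATP-regenerating system (10 mM phosphocreatine, 1 mM ATP, 17.5 units creatine phosphokinase) was preincubated 20 min with compound in DMSO. Firefly luciferase (100 nM, pH 7.8 tricine buffer) was heat-denatured 8 min at 40 °C, then diluted 10-fold into the lysate and incubated at 28 °C. Luminescence was read in triplicate at 3 min and expressed as % of DMSO control.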

MCF7 [2] = assay: Antiproliferative activity against human MCF7 cells by MTT assay; assay type: functional, cell-based
How it was run: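 MCF-7 cells were seeded at 2000 cells/well and dosed the next day with serial dilutions in triplicate. GDA was the positive control and DMSO vehicle the negative control. After 3 days at 37 °C under 5% CO2, MTT was added for 3 h in the dark. Medium was replaced with DMSO and absorbance read at 570 nm, minus 650 nm background.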

Mus musculus = species on record: Mus musculus; assay: Induction of heat shock response in mouse 3T3-Y9/B12 cells at 5 uM by fluorescence technique relative to geldanamycin; assay type: functional, cell-based
How it was run: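 3T3-Y9/B12 reporter cells were plated at 20 000 cells/well and attached overnight. Triplicate wells received compound at 5.0 µM, GDA positive control at 5.0 µM, or DMSO vehicle (≤0.1%). After overnight incubation, wells were rinsed and read in PBS by fluorescence (ex 485, em 525 nm). Signal was expressed as percentage of DMSO control, mean ± SD of triplicates, with three independent experiments.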

MCF7 [3] = assay: Antiproliferative activity against human MCF7 cells at 1 uM by MTT assay; assay type: functional, cell-based

Compound | Activity [1] | Activity (Oryctolagus cuniculus) | IC50 (MCF7 [2]) [nM] | Activity (Mus musculus) | Activity (MCF7 [3])
C[C@@H]1C[C@H]2O[C@@H]2CCCCC(=O)Cc2c(Cl)c(O)cc(O)c2C(=O)O1 [TETRAHYDRORADICICOL] | Toxic | Active | 190 | Active | 
COc1cc(O)c2c(c1)CC(=O)/C=C/C=C\[C@H]1O[C@@H]1C[C@@H](C)OC2=O [MONOMETHYL MONOCILLIN I] | Toxic |  |  | Active | inactive
COc1cc2c(c(OC)c1)C(=O)O[C@H](C)C[C@H]1O[C@@H]1/C=C\C=C\C(=O)C2 [DIMETHYL MONOCILLIN I] | Toxic |  |  |  | 
C[C@@H]1C[C@H]2O[C@@H]2/C=C\C=C\C(=O)Cc2cc(O)cc(O)c2C(=O)O1 [MONOCILLIN I] | Toxic | Active | 340 | Active | 
C[C@H]1CCC[C@H](O)CCCCCc2cc(O)cc(O)c2C(=O)O1 [ZERANOL] | Toxic |  |  |  | 
C[C@H]1CCCC(=O)CCCCCc2cc(O)cc(O)c2C(=O)O1 [ZEARALANONE] | Toxic |  |  |  | 
COc1cc(OC)c2c(c1Cl)CC(=O)/C=C/C=C\[C@H]1O[C@@H]1C[C@@H](C)OC2=O [DIMETHYL RADICICOL] | Toxic |  |  | Active | inactive
C[C@@H]1C[C@H]2O[C@@H]2/C=C\C=C\C(=O)Cc2c(Cl)c(O)cc(O)c2C(=O)O1 [RADICICOL] | Toxic | Active | 30 | Active | 
COc1cc(O)c2c(c1Cl)CC(=O)/C=C/C=C\[C@H]1O[C@@H]1C[C@@H](C)OC2=O [MONOMETHYL RADICICOL] | Toxic | Active | 900 | Active | 
C[C@@H]1C[C@H]2O[C@@H]2CCCCC(=O)Cc2cc(O)cc(O)c2C(=O)O1 [TETRAHYDROMONOCILLIN I] | Toxic | Active |  | Active | inactive
C[C@@H]1C[C@H](O)CCCCCC(=O)Cc2cc(O)cc(O)c2C(=O)O1 [HEXAHYDROMONOCILLIN I] | Toxic |  |  |  | 
C[C@H]1CCC[C@@H](O)CCCCCc2cc(O)cc(O)c2C(=O)O1 (stereo in doubt; 14) |  | Active |  |  | inactive
C[C@H]1CCCC(=O)CCC/C=C/c2cc(O)cc(O)c2C(=O)O1 [ZEARALENONE] | Toxic | Active |  |  | inactive
C[C@@H]1C[C@H](O)CCCCCC(=O)Cc2c(Cl)c(O)cc(O)c2C(=O)O1 [HEXAHYDRORADICICOL] | Toxic |  |  |  | 
C[C@H]1CCC[C@@H](O)CCCCCc2cc(O)cc(O)c2C(=O)O1 (stereo in doubt; 16) |  | Active |  |  | inactive
